An excerpt weighted towards active compounds, which were near 4% of everything screened.
iPSC survival up – increases survival of single human iPS cells; AID 602274; survival enhancement, % at 20 µM; hiPSC single-cell survival, ATPlite luminescence; 100% = ROCK inhibitor wells, 0% = DMSO; 360,000 compounds, 0.044% hits; in the data active means survival enhancement above about 18%;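 further: cells exposed to compounds for 16 hours before the ATP read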
SENP1 inh – blocks the human SENP1 SUMO protease catalytic domain | recombinant SENP1 catalytic domain, CyPet-SUMO1-YPet FRET cleavage | inhibition, % at 10 µM | 360,000 compounds, 0.21% hits | AID 624204;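 active means inhibition at least 30% at 10 µM, raw YFP signal under a set limit, fluorescence ratio 0.5 to 1.5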;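 further: 0% = enzyme with DMSO and 100% = no enzyme wells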
Target sequence (Q9P0U3 419-644 limits assumed): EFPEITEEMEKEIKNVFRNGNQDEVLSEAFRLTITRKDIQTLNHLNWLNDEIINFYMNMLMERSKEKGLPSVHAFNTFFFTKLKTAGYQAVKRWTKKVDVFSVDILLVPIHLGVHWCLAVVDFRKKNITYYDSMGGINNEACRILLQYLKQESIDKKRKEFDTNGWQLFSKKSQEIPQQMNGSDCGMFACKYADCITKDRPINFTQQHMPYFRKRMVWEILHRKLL
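Material – human SENP1 catalytic domain · Input – SENP1 enzyme, 20 pM final · Compound dosing – single concentration of 10 µM compound, 0.5% DMSO final · Timing – enzyme reaction for 50 min at room temperature, dark · Measured by – FRET fluorescence in CFP and YFP emission channels · Control set – no-enzyme wells low, DMSO-plus-enzyme wells high control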
Cardio protect – protects H9c2 cardiomyocytes from peroxide injury | H2O2 injury protection, ATPLite, 2 h | protection from H2O2 cell death, % at 20 µM | AID 588492 | 360,000 compounds, 0.63% hits;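 active means compounds giving at least 50% protection of heart cells from peroxide-induced death in the single-dose screen, raw or plate-pattern-corrected value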;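 further: 0% = DMSO wells with peroxide and 100% = DMSO wells without peroxide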
FAS-TE inh – blocks the thioesterase domain of human fatty acid synthase; P49327; 360,000 compounds, 0.67% hits; AID 602261; recombinant FAS-TE, OMFH fluorogenic substrate, fluorescence endpoint; inhibition, % at 15 µM;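 active means compounds whose normalised, plate-corrected inhibition of enzyme fluorescence in the single-dose primary screen is 50% or more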;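 further: 0% = DMSO with enzyme and 100% = substrate without enzyme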
GRIN3A LBD mod – NR3A (human) ligand-binding domain modulation. NR3A LBD differential scanning fluorimetry, Tm shift; 0% = protein alone, 100% = glycine-bound protein. Tm shift relative to glycine control, % at 25 µM. 340,000 compounds, 2.5% hits;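 active means melting temperature shift of at least 10% of the positive control shift, at one fixed dose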
Arr AP2 block – inhibitors of human beta-arrestin and AP2 interaction; FITC-arrestin peptide / GST-AP2 beads, flow cytometry; AP2 beta2 appendage carries R879A mutation; inhibition, % at 10 µM; 340,000 compounds, 0.31% hits; AID 504490;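 active means inhibition above a set limit, near 3 SD of compounds lacking own fluorescence, cut at about 54% in these data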;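 further: plate controls were DMSO wells for no effect and 5 µM unlabelled arrestin peptide for full effect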
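System: GST-AP2 R879A glutathione beads | Also added: FITC-arrestin peptide, 50 nM | Times: 12 min plus 1 h, RT | Signal: Bead flow cytometry, FITC channel | Buffer or medium: PBS with 0.05% Tween 20 and 0.1% BSA | Read-out basis: Percent drop in bead-associated FITC signal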
* = called active by the depositor; · = no result shown.

SMILES	iPSC survival up	SENP1 inh	Cardio protect	FAS-TE inh	GRIN3A LBD mod	Arr AP2 block
Cn1c(C(=O)NC2CC2)cc2c(=O)n(C)c3ccccc3c21	-1	3	35	-3	0	0
CC1(C(=O)NS(=O)(=O)c2ccc(C#N)cc2)CCN1C(=O)C1(c2ccccc2)CC1 (stereo not drawn)	0	3	6	-2	·	·
COc1cc(/C=C(\C#N)c2ccccn2)ccc1OCc1ccc(Cl)cc1	-1	-7	7	30	14*	11
O=C(COC(=O)COc1ccc(Cl)cc1)Nc1ccc(F)c([N+](=O)[O-])c1	-1	4	2	9	12*	-8
COC(=O)[C@H]1C[C@@]2(O)CN(S(=O)(=O)c3ccc(C)cc3)C[C@@]2(OC(=O)NCc2ccco2)C[C@H]1C(=O)OC	7	1	10	-7	·	·
O=C(NCCCN1CCCC1=O)C(=O)NCC1OCCN1S(=O)(=O)c1cc(F)ccc1F (stereo not drawn)	5	-3	-2	-5	·	·
CCOC(=O)c1cccc(NC(=O)CCNS(=O)(=O)c2cc(Br)cnc2N)c1	0	2	-3	4	-10	-1
O=[N+]([O-])c1cccc(N/N=C/c2cccc(O)c2O)c1	-1	2	37	22	21*	-9
CC(C)C(=O)Nc1cccc(NC(=S)NC(=O)c2ccc3c(c2)OCO3)c1	1	2	-9	-4	12*	13
CC(C)NS(=O)(=O)c1ccc(OCC(=O)NCc2ccccc2)cc1	-2	4	4	0	11*	8
COc1ccccc1NC(=S)NCCSc1ccc(Cl)cc1	3	0	4	-1	-2	7
Cc1ccc(N(CC(=O)Nc2ccccc2C(=O)N2CCOCC2)S(C)(=O)=O)cc1	-1	1	4	-5	13*	9
Nc1ncnc(N)c1NC(=O)c1ccc(OCc2ccccc2)cc1	2	2	-2	-8	·	·
C=CCN1CCc2cc(O)c(O)cc2C(c2ccccc2)C1 (stereo not drawn)	-1	2	38	-2	-3	21
COc1ccc(-c2cc(C3CCN(c4cc(Cl)nc(N)n4)CC3)[nH]n2)cc1	0	-1	-10	4	-14	9
FC(F)(F)C(F)(F)C(F)(F)c1nc2nc(Cl)c(Cl)nc2[nH]1	3	-129	1	-9	·	·
COc1ccc(C=CC(=O)c2ccc(OC)c(OC)c2O)cc1OC	-1	1	30	-6	2	3
O=[N+]([O-])c1ccc(NN=Cc2cccc3ccccc23)cc1	4	-31	-12	-6	34*	29
COc1ccc(NC(=O)c2cc(-c3ccccc3)nc3c2c(C)nn3-c2ccccc2)c(OC)c1	2	4	-6	27	13*	11
COc1ccc(-c2csc(Nc3ccc(C)cn3)n2)cc1	-1	2	-11	18	16*	-4
COC(=O)c1cc(NC(=O)CC2SC(=Nc3ccccc3)N(CCc3c[nH]c4ccccc34)C2=O)cc(C(=O)OC)c1 (stereo not drawn)	2	-18	-1	28	23*	-1
COc1ccc2cc3c(N)nn(C(=O)c4ccc(Cl)c([N+](=O)[O-])c4)c3nc2c1	-1	1	7	1	22*	2
Cc1ccc(S(=O)(=O)N2C[C@@H](C)[C@]3(C2)[C@H](O)[C@H](OC(=O)Nc2cccs2)C[C@H]2C(=O)N(c4ccccc4)C(=O)[C@H]23)cc1	-1	1	-13	24	·	·
Cc1nc2ccccc2n1C(C)c1nc2ccccc2n1CC(=O)c1ccc(OC(F)(F)F)cc1 (stereo not drawn)	·	-1	·	·	·	·
CCOC(=O)[C@]12CCCC=C1N(Cc1ccccc1)C(=O)[C@H](CC(=O)N1CCN(C(=O)c3ccco3)CC1)C2	·	2	·	·	·	·
O=C(Nc1ccc(F)cc1F)Nc1ccc(F)cc1F	2	0	-14	-9	-2	2
COc1ccc(Nc2nc(C)c3ccccc3n2)cc1	-3	1	-12	3	38*	0
N#Cc1cccc(NC(=O)COC(=O)c2cc(S(=O)(=O)Nc3ccccc3Cl)ccc2O)c1	10	1	-9	13	18*	-13
